Laboratory results reported in ChEMBL document CHEMBL1149657, “Benzylamine histamine H(3) antagonists and serotonin reuptake inhibitors” (Bioorg Med Chem Lett, 2007).

Tests used:
[1] = target: Sodium-dependent serotonin transporter (Homo sapiens, UniProt P31645); assay: Binding affinity to human SERT
[2] = target: Sodium-dependent dopamine transporter (Homo sapiens, UniProt Q01959); assay: Binding affinity to human DAT
Summary of the method: (§1)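 Human NET and DAT Ki values from one experiment run in triplicate.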

[3] = target: Sodium-dependent noradrenaline transporter (Homo sapiens, UniProt P23975); assay: Binding affinity to human NET; summary of the method: as §1
Histamine H3 receptor = Histamine H3 receptor (Homo sapiens, UniProt Q9Y5N1); assay: Binding affinity to human histamine H3 receptor
[4] = Drug level in rat brain at 10 mg/kg, po after 6 hrs; type: ADME, organism-based; parameters: dose 10 mg/kg, route oral; conditions: read-out: Drug uptake
[5] = Drug level in rat brain at 10 mg/kg, po after 3 hrs; type: ADME, organism-based; parameters: dose 10 mg/kg, route oral; conditions: read-out: Drug uptake
[6] = Plasma concentration in rat at 10 mg/kg, po after 6 hrs; type: ADME, organism-based; parameters: dose 10 mg/kg, route oral
[7] = Plasma concentration in rat at 10 mg/kg, po after 3 hrs; type: ADME, organism-based; parameters: dose 10 mg/kg, route oral
[8] = Drug level in rat brain at 10 mg/kg, po after 1 hr; type: ADME, organism-based; parameters: dose 10 mg/kg, route oral; conditions: read-out: Drug uptake
[9] = Plasma concentration in rat at 10 mg/kg, po after 1 hr; type: ADME, organism-based; parameters: dose 10 mg/kg, route oral
[10] = target: Sodium-dependent serotonin transporter (Rattus norvegicus, UniProt P31652); assay: Binding affinity to rat SERT
Sequence of Sodium-dependent serotonin transporter (Rattus norvegicus, UniProt P31652) (P31652 whole entry): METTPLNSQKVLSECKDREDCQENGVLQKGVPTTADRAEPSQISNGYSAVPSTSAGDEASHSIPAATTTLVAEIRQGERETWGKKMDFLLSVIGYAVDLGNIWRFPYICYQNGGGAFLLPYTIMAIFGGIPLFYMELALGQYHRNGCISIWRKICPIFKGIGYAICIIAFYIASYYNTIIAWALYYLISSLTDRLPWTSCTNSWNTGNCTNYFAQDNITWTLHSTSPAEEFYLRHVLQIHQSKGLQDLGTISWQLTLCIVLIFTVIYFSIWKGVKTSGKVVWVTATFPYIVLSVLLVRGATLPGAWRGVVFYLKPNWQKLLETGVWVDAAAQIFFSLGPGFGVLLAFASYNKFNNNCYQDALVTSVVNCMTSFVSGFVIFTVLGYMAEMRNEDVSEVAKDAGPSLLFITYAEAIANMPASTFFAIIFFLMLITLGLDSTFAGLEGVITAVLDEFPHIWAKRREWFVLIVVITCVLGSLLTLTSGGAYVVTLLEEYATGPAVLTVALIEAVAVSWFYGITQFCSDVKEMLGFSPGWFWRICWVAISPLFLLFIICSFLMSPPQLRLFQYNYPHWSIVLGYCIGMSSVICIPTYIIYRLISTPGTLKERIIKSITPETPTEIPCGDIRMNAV

Sequence of Sodium-dependent dopamine transporter (Q01959 whole entry): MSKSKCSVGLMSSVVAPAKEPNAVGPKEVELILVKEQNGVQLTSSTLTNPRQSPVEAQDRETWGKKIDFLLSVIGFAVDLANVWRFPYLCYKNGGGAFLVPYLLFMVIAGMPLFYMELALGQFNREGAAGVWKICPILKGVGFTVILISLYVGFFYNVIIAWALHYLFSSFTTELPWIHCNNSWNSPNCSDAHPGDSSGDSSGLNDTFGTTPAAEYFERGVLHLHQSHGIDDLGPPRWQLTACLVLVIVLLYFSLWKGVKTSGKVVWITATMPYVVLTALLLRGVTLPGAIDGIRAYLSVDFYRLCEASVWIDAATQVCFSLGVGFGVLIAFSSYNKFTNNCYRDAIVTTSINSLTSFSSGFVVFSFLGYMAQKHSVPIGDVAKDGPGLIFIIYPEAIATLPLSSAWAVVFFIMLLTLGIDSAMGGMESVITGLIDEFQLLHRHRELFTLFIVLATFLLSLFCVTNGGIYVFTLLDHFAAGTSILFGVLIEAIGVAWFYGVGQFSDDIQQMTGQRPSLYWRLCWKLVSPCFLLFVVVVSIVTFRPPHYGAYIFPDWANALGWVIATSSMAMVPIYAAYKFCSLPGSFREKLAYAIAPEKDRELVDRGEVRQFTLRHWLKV
Sequence of Sodium-dependent serotonin transporter (Homo sapiens, UniProt P31645) (P31645 whole entry): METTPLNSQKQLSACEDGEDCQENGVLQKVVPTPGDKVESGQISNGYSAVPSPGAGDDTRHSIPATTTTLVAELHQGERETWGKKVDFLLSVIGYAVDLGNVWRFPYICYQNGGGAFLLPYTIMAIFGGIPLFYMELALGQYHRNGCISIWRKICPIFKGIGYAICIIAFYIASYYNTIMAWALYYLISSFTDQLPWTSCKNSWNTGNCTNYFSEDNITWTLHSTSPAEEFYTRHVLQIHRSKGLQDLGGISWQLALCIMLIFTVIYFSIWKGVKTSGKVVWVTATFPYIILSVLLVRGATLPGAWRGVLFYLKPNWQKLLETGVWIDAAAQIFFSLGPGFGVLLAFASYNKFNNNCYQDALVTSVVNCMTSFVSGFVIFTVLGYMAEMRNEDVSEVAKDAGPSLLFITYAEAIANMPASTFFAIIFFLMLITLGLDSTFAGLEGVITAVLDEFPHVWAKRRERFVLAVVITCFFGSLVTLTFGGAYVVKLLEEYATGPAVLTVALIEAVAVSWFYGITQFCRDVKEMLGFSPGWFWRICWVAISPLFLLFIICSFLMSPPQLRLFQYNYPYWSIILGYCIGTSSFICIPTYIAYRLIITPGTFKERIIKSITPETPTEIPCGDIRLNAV
Sequence of Sodium-dependent noradrenaline transporter (P23975 whole entry): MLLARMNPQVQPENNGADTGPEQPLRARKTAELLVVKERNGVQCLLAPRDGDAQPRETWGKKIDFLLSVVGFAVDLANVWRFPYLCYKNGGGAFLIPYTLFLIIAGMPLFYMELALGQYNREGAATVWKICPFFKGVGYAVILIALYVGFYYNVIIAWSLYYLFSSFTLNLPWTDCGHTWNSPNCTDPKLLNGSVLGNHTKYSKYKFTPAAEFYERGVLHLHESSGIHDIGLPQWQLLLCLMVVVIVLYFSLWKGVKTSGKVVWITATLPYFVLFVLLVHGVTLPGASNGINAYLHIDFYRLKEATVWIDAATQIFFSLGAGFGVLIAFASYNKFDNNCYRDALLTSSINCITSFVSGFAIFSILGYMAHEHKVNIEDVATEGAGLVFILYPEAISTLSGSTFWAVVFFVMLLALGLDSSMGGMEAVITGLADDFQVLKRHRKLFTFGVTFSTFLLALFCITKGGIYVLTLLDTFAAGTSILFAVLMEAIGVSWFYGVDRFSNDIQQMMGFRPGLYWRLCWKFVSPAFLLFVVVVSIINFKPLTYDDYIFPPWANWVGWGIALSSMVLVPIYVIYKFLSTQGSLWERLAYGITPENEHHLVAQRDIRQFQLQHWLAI
Sequence of Histamine H3 receptor (Q9Y5N1 whole entry): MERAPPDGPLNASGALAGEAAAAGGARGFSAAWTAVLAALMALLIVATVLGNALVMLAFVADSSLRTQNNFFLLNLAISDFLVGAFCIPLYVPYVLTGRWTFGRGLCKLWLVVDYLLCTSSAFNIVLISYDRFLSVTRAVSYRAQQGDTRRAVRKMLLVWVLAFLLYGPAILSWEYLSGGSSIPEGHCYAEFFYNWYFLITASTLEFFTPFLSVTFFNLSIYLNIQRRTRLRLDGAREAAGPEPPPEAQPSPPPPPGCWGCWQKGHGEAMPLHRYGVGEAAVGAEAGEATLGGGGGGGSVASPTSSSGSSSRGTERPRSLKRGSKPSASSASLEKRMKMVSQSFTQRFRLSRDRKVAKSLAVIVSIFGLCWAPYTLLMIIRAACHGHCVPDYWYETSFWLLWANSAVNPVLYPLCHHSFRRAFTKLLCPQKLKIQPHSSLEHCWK

SMILES	Ki [1] [nM]	Ki [2] [nM]	Ki [3] [nM]	Ki (Histamine H3 receptor) [nM]	concentration at 6 h [4] [nM]	concentration at 3 h [5] [nM]	concentration at 6 h [6] [nM]	concentration at 3 h [7] [nM]	concentration at 1 h [8] [nM]	concentration at 1 h [9] [nM]	Ki [10] [nM]
COc1ccc([C@@H]2CN(C)Cc3cc(OCCCN4CCC(F)CC4)ccc32)cc1	2.7	–	–	–	–	–	–	–	–	–	–
CNCc1cc(C#CCCN2CCOCC2)ccc1Oc1ccc(SC)cc1	–	700	290	–	–	–	–	–	–	–	–
CCN(CC)CCCOc1cc2c(cn1)C(c1ccc(Cl)c(Cl)c1)CN(C)C2 (stereo not given)	26	–	–	7	–	–	–	–	–	–	–
CNCc1cc(C#CCCN2CCOCC2)ccc1Oc1ccc(Cl)cc1	–	–	–	–	1660	1700	28	40	1380	68	–
CNCc1cc(C#CCCN2CCOCC2)ccc1Oc1cccc(F)c1	–	–	–	–	1870	1420	48	91	820	110	–
CNCc1cc(C#CCCN2CCOCC2)ccc1Oc1ccc(C(F)(F)F)cc1	–	–	–	–	5400	4650	150	310	1770	240	–
CNCc1cc(C#CCCN2CCOCC2)ccc1Oc1ccc(Cl)c(C(F)(F)F)c1	–	–	–	–	3560	1860	110	120	370	53	–
CNCc1cc(C#CCCN2CCSCC2)ccc1Oc1ccc(SC)cc1	–	–	–	–	10	360	250	360	87	45	–
CNCc1cc(C#CCCN(C)C2CC2)ccc1Oc1ccc(SC)cc1	–	400	250	–	240	220	12	24	200	39	–
CNCc1cc(C#CCCN2CCNC(=O)C2)ccc1Oc1ccc(SC)cc1	1.3	–	–	–	–	–	–	–	–	–	–
CNCc1cc(Br)ccc1Oc1ccc(SC)cc1	1.7	–	–	9000	–	–	–	–	–	–	0.5
CNCc1cc(C#CCCN2CCC(F)CC2)ccc1Oc1ccc(SC)cc1	–	190	96	–	130	63	10	8	44	23	–
CNCc1cc(C#CCCN2CCOCC2)ccc1Oc1ccc(SC)c(C)c1	–	1000	240	–	–	–	–	–	–	–	–
CNCc1cc(C#CCCN2CCOCC2)ccc1Oc1cccc(Cl)c1	–	–	–	–	10100	5130	270	230	2370	180	–
CNCc1cc(C#CCCN2CCOCC2)ccc1Oc1ccc(F)cc1Cl	–	–	–	–	400	440	8	18	270	30	–
CNCc1cc(C#CCCNC2CC2)ccc1Oc1ccc(SC)cc1	–	–	–	–	520	320	27	32	120	17	–
